Experimental data reported in ChEMBL document CHEMBL4627281, “A small molecule inhibitor of PCSK9 that antagonizes LDL receptor binding via interaction with a cryptic PCSK9 binding groove” (Bioorg Med Chem, 2020).

Legend:
[1] = molecular target: PCSK9/LDLR (Homo sapiens, UniProt Q8NBP7); assay: Inhibition of recombinant human His-tagged PCSK9 interaction with recombinant LDLR AB domain (unknown origin) measured after 3 hrs by horseradish peroxidase-coupled TMB substrate based spectrophotometry; type: protein assay
Sequence of PCSK9/LDLR (Q8NBP7 31-152 limits assumed): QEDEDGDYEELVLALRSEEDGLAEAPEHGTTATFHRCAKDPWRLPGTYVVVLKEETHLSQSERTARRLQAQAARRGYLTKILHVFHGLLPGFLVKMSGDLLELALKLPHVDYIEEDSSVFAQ
Sequence of PCSK9/LDLR (Q8NBP7 153-692 limits assumed): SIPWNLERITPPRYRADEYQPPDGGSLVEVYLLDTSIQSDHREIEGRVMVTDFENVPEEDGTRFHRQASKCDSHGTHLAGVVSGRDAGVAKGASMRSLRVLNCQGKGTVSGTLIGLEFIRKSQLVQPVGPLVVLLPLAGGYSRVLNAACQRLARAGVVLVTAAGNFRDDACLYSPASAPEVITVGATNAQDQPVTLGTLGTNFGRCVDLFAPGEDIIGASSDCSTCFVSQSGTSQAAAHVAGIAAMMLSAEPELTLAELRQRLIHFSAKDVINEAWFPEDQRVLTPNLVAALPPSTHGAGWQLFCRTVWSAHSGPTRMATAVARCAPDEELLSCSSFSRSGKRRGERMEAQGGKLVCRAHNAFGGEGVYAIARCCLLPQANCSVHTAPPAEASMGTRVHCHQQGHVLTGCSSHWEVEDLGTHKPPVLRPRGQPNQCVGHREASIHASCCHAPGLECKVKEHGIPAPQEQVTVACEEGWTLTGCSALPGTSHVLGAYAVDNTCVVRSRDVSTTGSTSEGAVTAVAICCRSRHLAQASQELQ
Sequence of PCSK9/LDLR (P01130 22-860 partner limits assumed): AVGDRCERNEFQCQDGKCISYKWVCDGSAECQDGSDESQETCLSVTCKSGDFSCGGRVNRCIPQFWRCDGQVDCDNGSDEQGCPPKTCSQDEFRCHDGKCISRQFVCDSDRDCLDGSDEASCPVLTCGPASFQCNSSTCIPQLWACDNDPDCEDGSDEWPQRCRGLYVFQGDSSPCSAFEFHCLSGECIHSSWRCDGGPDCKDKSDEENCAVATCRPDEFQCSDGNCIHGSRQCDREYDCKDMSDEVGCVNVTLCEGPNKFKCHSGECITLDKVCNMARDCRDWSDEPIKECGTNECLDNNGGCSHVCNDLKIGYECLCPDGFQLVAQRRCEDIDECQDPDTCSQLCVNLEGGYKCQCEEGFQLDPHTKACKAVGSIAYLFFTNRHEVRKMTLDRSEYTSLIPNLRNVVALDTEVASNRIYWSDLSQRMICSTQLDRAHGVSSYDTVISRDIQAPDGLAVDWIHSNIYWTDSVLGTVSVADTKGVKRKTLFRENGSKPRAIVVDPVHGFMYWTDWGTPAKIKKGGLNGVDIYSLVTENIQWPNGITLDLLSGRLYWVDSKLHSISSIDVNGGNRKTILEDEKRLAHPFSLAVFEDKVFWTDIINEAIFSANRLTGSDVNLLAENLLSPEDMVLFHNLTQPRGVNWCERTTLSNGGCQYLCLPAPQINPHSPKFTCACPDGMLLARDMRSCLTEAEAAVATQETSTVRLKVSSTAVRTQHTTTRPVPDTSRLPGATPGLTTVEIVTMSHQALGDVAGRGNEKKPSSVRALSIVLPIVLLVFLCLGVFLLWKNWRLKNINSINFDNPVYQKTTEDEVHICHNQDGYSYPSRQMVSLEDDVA
Summary of the method: (§1)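 ELISA plates pre-coated with LDLR-EGF-AB domain. Compounds serially diluted from 10 mM DMSO stocks in reaction buffer, with 7 ng His-tagged human PCSK9 added, 3 h at room temperature with shaking. Binding detected with biotinylated anti-His antibody (1 h), then HRP-streptavidin (20 min), then substrate (15 min); absorbance read at 450/540 nm. IC50 taken from the % inhibition curve.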

[2] = molecular target: Mast/stem cell growth factor receptor Kit (Homo sapiens, UniProt P10721); assay: Inhibition of recombinant human N-terminal GST-tagged c-Kit (544 to end residues) expressed in baculovirus infected Sf21 insect cells using FAM-labelled P22 peptide as substrate preincubated for 10 mins followed by substrate addition and measured after 1 hr in presence of ATP by fluorescence assay
Sequence of Mast/stem cell growth factor receptor Kit (P10721 whole entry, the tested form may be a part): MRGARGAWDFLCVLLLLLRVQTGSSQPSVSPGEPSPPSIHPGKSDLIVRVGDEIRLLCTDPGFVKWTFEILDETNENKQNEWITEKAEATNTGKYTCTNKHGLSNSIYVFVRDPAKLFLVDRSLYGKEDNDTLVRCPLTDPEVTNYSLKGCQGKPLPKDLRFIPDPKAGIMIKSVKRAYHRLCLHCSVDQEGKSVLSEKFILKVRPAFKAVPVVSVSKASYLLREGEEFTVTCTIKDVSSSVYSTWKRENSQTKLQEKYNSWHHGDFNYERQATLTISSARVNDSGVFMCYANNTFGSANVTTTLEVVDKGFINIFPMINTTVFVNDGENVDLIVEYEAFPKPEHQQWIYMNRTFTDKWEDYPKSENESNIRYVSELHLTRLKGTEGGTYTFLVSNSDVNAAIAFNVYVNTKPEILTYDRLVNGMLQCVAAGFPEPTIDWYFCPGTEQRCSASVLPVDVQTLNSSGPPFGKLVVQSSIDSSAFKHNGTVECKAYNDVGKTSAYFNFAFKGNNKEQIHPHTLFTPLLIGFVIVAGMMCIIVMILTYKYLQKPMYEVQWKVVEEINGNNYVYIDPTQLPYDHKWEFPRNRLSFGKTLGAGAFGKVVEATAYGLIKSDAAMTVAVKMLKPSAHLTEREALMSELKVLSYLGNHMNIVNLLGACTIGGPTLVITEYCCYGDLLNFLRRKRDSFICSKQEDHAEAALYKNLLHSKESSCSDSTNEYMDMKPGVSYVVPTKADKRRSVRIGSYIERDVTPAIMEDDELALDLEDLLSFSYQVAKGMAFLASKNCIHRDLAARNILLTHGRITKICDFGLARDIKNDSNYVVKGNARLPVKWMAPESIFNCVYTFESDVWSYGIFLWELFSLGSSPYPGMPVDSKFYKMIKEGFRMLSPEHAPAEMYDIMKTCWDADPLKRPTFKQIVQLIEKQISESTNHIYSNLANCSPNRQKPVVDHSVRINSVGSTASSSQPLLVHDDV

[3] = molecular target: Tyrosine-protein kinase ABL1 (Homo sapiens, UniProt P00519); assay: Inhibition of recombinant human N-terminal His-tagged Abl (2 to 1130 residues) expressed in baculovirus expression system using FAM-labelled P2 peptide as substrate preincubated for 10 mins followed by substrate addition and measured after 1 hr in presence of ATP by fluorescence assay
[4] = molecular target: Platelet-derived growth factor receptor beta (Homo sapiens, UniProt P09619); assay: Inhibition of recombinant human N-terminal GST-tagged PDGFRbeta cytoplasmic domain (557 to 1106 residues) expressed in baculovirus expression system using FAM-labelled P22 peptide as substrate preincubated for 10 mins followed by substrate addition and measured after 1 hr in presence of ATP by fluorescence assay
Sequence of Platelet-derived growth factor receptor beta (P09619 whole entry, the tested form may be a part): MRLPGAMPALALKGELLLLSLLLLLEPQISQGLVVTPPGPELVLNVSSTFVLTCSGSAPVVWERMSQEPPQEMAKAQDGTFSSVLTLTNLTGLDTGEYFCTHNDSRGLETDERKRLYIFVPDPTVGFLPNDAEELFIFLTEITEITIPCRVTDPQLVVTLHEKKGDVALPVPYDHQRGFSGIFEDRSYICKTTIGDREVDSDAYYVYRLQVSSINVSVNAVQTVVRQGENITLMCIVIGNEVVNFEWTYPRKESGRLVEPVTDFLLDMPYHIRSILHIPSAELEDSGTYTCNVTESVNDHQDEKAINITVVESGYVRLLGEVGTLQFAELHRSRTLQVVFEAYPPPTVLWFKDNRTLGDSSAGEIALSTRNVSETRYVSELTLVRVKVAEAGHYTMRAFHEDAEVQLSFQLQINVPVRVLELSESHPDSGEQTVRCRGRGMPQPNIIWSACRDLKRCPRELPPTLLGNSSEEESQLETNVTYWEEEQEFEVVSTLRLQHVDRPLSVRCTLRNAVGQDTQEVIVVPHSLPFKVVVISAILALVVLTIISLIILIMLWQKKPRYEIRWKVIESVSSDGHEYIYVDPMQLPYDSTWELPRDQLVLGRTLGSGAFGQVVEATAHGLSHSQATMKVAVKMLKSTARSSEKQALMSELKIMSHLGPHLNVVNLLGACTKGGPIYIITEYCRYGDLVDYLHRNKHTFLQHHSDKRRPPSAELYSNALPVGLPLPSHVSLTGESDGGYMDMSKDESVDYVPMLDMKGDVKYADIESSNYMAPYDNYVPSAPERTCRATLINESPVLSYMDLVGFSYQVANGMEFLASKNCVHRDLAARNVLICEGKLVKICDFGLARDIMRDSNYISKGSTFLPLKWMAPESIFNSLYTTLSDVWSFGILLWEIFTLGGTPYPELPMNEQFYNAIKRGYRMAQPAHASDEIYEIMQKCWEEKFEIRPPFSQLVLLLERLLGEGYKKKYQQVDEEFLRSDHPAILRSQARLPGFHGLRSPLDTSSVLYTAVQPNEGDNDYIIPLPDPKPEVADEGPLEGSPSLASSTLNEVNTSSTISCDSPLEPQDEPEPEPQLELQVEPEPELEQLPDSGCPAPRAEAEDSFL

[5] = molecular target: Proto-oncogene tyrosine-protein kinase Src (Homo sapiens, UniProt P12931); assay: Inhibition of recombinant human full-length N-terminal GST-tagged SRC (1 to 536 residues) expressed in baculovirus expression system using FAM-labelled P4 peptide as substrate preincubated for 10 mins followed by substrate addition and measured after 1 hr in presence of ATP by fluorescence assay
Sequence of Proto-oncogene tyrosine-protein kinase Src (P12931 2-536 limits assumed): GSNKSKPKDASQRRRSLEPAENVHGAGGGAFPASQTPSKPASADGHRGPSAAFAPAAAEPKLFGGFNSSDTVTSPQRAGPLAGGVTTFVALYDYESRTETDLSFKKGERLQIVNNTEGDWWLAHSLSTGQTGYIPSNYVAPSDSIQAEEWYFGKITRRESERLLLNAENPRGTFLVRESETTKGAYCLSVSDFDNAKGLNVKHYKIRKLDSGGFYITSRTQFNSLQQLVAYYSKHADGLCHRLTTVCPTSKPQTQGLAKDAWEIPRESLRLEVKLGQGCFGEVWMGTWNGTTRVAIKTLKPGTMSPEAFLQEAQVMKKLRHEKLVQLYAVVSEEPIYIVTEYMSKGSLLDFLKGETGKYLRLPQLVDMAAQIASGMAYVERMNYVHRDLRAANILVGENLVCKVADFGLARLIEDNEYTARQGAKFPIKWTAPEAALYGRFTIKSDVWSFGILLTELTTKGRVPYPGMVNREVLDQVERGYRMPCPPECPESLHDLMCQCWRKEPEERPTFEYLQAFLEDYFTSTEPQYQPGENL

[6] = Clearance in CD1 mouse at 0.4 mg/kg, iv administered as cassette dose measured upto 24 hrs by LC-MS/MS analysis; type: ADME, organism-based; details: in vivo
Summary of the method: (§2)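 Male CD1 mice (second cassette 28–29 g, 7–8 weeks) given one IV 5-in-1 cassette at 0.4 mg/kg per compound in 5% DMAC/5% Solutol HS15/90% saline. Blood (~20 µL) into K2EDTA from the facial vein at 0.083–24 h, terminal bleed by cardiac puncture under isoflurane. Blood diluted with deionised water, stored at −80 °C, analysed by positive-ESI mass spectrometry.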

[7] = Volume of distribution at steady state in CD1 mouse at 0.4 mg/kg, iv administered as cassette dose measured upto 24 hrs by LC-MS/MS analysis; type: ADME, organism-based; details: in vivo, read-out: Vdss; summary of the method: as §2
[8] = Terminal half life in CD1 mouse at 0.4 mg/kg, iv administered as cassette dose measured upto 24 hrs by LC-MS/MS analysis; type: ADME, organism-based; details: in vivo, read-out: beta t1/2 (converted); summary of the method: as §2
[9] = AUClast in CD1 mouse at 0.4 mg/kg, iv administered as cassette dose measured upto 24 hrs by LC-MS/MS analysis; type: ADME, organism-based; set-up: time < 24 hr, dose 0.4 mg/kg, route intravenous; details: in vivo; summary of the method: as §2
[10] = AUCinfinity in CD1 mouse at 0.4 mg/kg, iv administered as cassette dose measured upto 24 hrs by LC-MS/MS analysis; type: ADME, organism-based; set-up: dose 0.4 mg/kg, route intravenous, time infinity; details: in vivo; summary of the method: as §2
[11] = Mean residence time (0 to infinity) in CD1 mouse at 0.4 mg/kg, iv administered as cassette dose measured upto 24 hrs by LC-MS analysis; type: ADME, organism-based; details: in vivo; summary of the method: as §2
[12] = system: PCSK9/LDLR (Homo sapiens), Q8NBP7+P01130 [D374Y]; assay: Inhibition of PCSK9 D374Y mutant (unknown origin) and LDLR protein-protein interaction in human HepG2 cells assessed as increase in Bodipy FL-labelled LDL uptake preincubated for 16 hrs followed by Bodipy FL-labelled LDL addition and measured after 4 hrs by fluorescence assay; type: cell-based
Summary of the method: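 HepG2 cells seeded at 2 × 10^5 cells/mL and attached overnight, then incubated 16 h with PCSK9-D374Y (2 μg/mL) plus compound (0.1 or 1 µM). Medium replaced with 10 μg/mL Bodipy FL LDL for 4 h. Cells washed with warm PBS; fluorescence read at ex 485/em 530 nm. Mean ± S.D.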

[13] = molecular target: PCSK9/LDLR (Homo sapiens) (UniProt Q8NBP7+P01130); assay: Inhibition of recombinant human His-tagged PCSK9 interaction with recombinant LDLR AB domain (unknown origin) at higher concentration measured after 3 hrs by horseradish peroxidase-coupled TMB substrate based spectrophotometry relative to control; type: protein assay; summary of the method: as §1
Sequence of PCSK9/LDLR (Homo sapiens) (P01130 22-860 partner limits assumed): as the sequence (P01130 22-860 partner limits assumed) above
Sequence of PCSK9/LDLR (Homo sapiens) (Q8NBP7 31-152 limits assumed): as the sequence (Q8NBP7 31-152 limits assumed) above
Sequence of PCSK9/LDLR (Homo sapiens) (Q8NBP7 153-692 limits assumed): as the sequence (Q8NBP7 153-692 limits assumed) above

Row | IC50 [1] | IC50 [2] | IC50 [3] | IC50 [4] | IC50 [5] | clearance [6] | Vd [7] | half-life [8] | AUC(0-t) at 24 h [9] | AUC(0-inf) [10] | MRT inf [11] | inhibition [12] | Imax [13] | SMILES
1 | 40.1 µM | 0.79 µM | > 10 µM | > 10 µM | > 10 µM | – | – | – | – | – | – | – | – | Cc1cn(-c2cc(NC(=O)c3ccc(C)c(Nc4nccc(-c5ccc(F)cc5)n4)c3)cc(N3CCOCC3)c2)cn1
2 | 8.4 µM | 0.592 µM | – | 2.48 µM | > 10 µM | – | – | – | – | – | – | – | – | Cc1cn(-c2cc(NC(=O)c3ccc(C)c(Nc4nccc(-c5ccccc5)n4)c3)cc(C(F)(F)F)c2)cn1
3 | 10.7 µM | 3.1 µM | > 10 µM | 5.52 µM | > 10 µM | – | – | – | – | – | – | – | – | Cc1cc(-c2cc(NC(=O)c3ccc(C)c(Nc4nccc(-c5ccc(F)cc5)n4)c3)cc(N3CCN(C)CC3)c2)on1
4 | 0.428 µM | 1.96 µM | > 10 µM | 2.04 µM | > 10 µM | 23.5 mL/min/kg | 13.3 L/kg | 10.8 h | 243 ng·h/mL | 297 ng·h/mL | 10.4 h | – | – | Cc1cn(-c2cc(CN3CCC[C@H](N)C3)cc(NC(=O)c3ccc(C)c(Nc4nccc(-c5ccc(F)cc5)n4)c3)c2)cn1
5 | 9.8 µM | – | – | – | – | – | – | – | – | – | – | – | – | Cc1cn(-c2cc(NC(=O)c3ccc(C)c(Nc4nccc(-c5cccnc5)n4)c3)cc(C(F)(F)F)c2)cn1 [NILOTINIB]
6 | 13.4 µM | 0.618 µM | > 10 µM | > 10 µM | > 10 µM | 12.5 mL/min/kg | 1.69 L/kg | 2.15 h | 508 ng·h/mL | 541 ng·h/mL | 2.27 h | – | – | Cc1cn(-c2cc(NC(=O)c3ccc(C)c(Oc4ccccc4)c3)cc(C(F)(F)F)c2)cn1
7 | 9.28 µM | 0.347 µM | > 10 µM | > 10 µM | > 10 µM | – | – | – | – | – | – | – | – | Cc1cn(-c2cc(CCC(=O)O)cc(NC(=O)c3ccc(C)c(Nc4nccc(-c5ccccc5)n4)c3)c2)cn1
8 | 2.57 µM | 9.87 µM | > 10 µM | > 10 µM | > 10 µM | – | – | – | – | – | – | – | – | Cc1cn(-c2cc(CN3CCCC[C@H]3C(N)=O)cc(NC(=O)c3ccc(C)c(Nc4nccc(-c5ccc(F)cc5)n4)c3)c2)cn1
9 | 0.758 µM | 2.88 µM | > 10 µM | > 10 µM | > 10 µM | 32.8 mL/min/kg | 4.3 L/kg | 2.21 h | 189 ng·h/mL | 204 ng·h/mL | 2.16 h | Dose-dependent effect | > 35% | Cc1cn(-c2cc(NC(=O)c3ccc(C)c(Nc4nccc(-c5ccccc5)n4)c3)cc(N3CCN(C)CC3)c2)cn1
10 | 0.491 µM | 1.49 µM | – | 1.51 µM | 4.36 µM | 52.5 mL/min/kg | 3.74 L/kg | 1.64 h | 116 ng·h/mL | 127 ng·h/mL | 1.19 h | – | – | Cc1cn(-c2cc(NC(=O)c3ccc(C)c(Nc4nccc(-c5ccccc5)n4)c3)cc(N3CCNCC3)c2)cn1
11 | 14 µM | > 10 µM | > 10 µM | > 10 µM | > 10 µM | – | – | – | – | – | – | – | – | Cc1cn(-c2cc(CN3CCCC[C@H]3C(=O)O)cc(NC(=O)c3ccc(C)c(Nc4nccc(-c5ccc(F)cc5)n4)c3)c2)cn1
12 | 11.3 µM | 2.77 µM | > 10 µM | > 10 µM | > 10 µM | – | – | – | – | – | – | – | – | Cc1cn(-c2cc(/C=C/C(=O)O)cc(NC(=O)c3ccc(C)c(Nc4nccc(-c5ccccc5)n4)c3)c2)cn1
13 | 26.3 µM | > 10 µM | > 10 µM | > 10 µM | > 10 µM | – | – | – | – | – | – | – | – | Cc1ccc(C(=O)Nc2cc(N3CCN(C)CC3)cc(-n3cnc(C)c3)c2)cc1
14 | 3.29 µM | 0.093 µM | > 10 µM | > 10 µM | > 10 µM | – | – | – | – | – | – | – | – | Cc1ccc(C(=O)Nc2cccc(N3CCN(C)CC3)c2)cc1Nc1nccc(-c2ccc(F)cc2)n1
15 | 13.4 µM | 6 µM | > 10 µM | > 10 µM | > 10 µM | 110 mL/min/kg | 1.72 L/kg | 0.216 h | 58.5 ng·h/mL | 63.7 ng·h/mL | 0.239 h | – | – | Cc1cn(-c2cc(CCS(N)(=O)=O)cc(NC(=O)c3ccc(C)c(Nc4nccc(-c5ccccc5)n4)c3)c2)cn1
16 | 7.41 µM | 0.302 µM | – | > 10 µM | > 10 µM | – | – | – | – | – | – | – | – | CCCCc1cc(NC(=O)c2ccc(C)c(Nc3nccc(-c4ccccc4)n3)c2)cc(-n2cnc(C)c2)c1
17 | 2.13 µM | > 10 µM | > 10 µM | > 10 µM | > 10 µM | 81 mL/min/kg | 4.7 L/kg | 1.09 h | 78 ng·h/mL | 83 ng·h/mL | 0.96 h | – | – | Cc1cn(-c2cc(NC(=O)c3ccc(C)c(C(=O)c4cccc(C#N)c4)c3)cc(N3CCN(C)CC3)c2)cn1
18 | 0.714 µM | 2.57 µM | > 10 µM | 5.42 µM | > 10 µM | 35.7 mL/min/kg | 5.65 L/kg | 3.29 h | 166 ng·h/mL | 187 ng·h/mL | 2.66 h | – | – | Cc1cn(-c2cc(CN3CCN(C)CC3)cc(NC(=O)c3ccc(C)c(Nc4nccc(-c5ccccc5)n4)c3)c2)cn1
